Shown are actives, neighbours in structure and some others; about 4.4% of the full set was active somewhere.
EBI2 antag: EBI2 (human) antagonism. P32249. EBI2 beta-arrestin recruitment, luminescence, 7a,25-OHC stimulated. inhibition, % at 5 µM. hit rate 0.81% among 360,000. AID 651636; in the data active = inhibition above about 38%;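 note: enzyme fragment complementation signal reports receptor beta-arrestin coupling in cells; 0% = agonist plus DMSO wells and 100% = wells without agonist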
Target sequence (P32249 whole entry, looked up, the tested form may be a part): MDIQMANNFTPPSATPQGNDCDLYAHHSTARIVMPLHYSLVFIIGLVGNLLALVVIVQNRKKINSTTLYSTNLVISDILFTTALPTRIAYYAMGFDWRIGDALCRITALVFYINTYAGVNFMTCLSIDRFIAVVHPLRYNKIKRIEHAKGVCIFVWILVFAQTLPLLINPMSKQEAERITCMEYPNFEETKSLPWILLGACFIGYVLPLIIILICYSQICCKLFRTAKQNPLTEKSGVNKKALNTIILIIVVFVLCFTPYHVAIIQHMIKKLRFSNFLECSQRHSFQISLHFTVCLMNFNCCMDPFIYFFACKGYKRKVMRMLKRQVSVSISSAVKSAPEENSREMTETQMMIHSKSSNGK
NR3A LBD binder: modulators (binders) of human NR3A ligand-binding domain | NR3A LBD differential scanning fluorimetry, Tm shift; 0% = protein alone, 100% = glycine-bound protein | AID 1259313 | hit rate 2.5% among 340,000 | Tm shift relative to glycine control, % at 25 µM;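 active = melting temperature shift of at least 10% of the positive control shift, at one fixed dose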
MPTP inh: inhibitors of mitochondrial permeability transition pore; isolated mouse mitochondria, Ca2+ swelling absorbance, 30 min; inhibition, % at 10 µM; hit rate 1.4% among 360,000;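 active = inhibition of 50% or more, scaled per plate between neutral and stimulator controls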;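 note: 0% = DMSO wells given calcium and 100% = 1 mM EGTA wells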
SENP1 FRET inh: SENP1 (human) catalytic domain inhibition; recombinant SENP1 catalytic domain, CyPet-SUMO1-YPet FRET cleavage; inhibition, % at 10 µM; hit rate 0.21% among 360,000; AID 624204;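 active = inhibition at least 30% at 10 µM, raw YFP signal under a set limit, fluorescence ratio 0.5 to 1.5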;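 note: 0% = enzyme with DMSO and 100% = no enzyme wells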
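Material: hSENP1 catalytic domain, recombinant; medium: Tris pH 8 with BME, BSA, NP40 and catalase; compound: single concentration of 10 µM compound, 0.5% DMSO final; technique: FRET read of cyan and yellow fluorescence; timing: 50 min enzyme reaction, room temperature, light-protected; reagent: SFCypet-SUMO1-SFYpet substrate at 25 nM; control set: no-enzyme low, enzyme-DMSO high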
EBI2 conf: EBI2 (human) antagonism, single concentration confirmation | shares compounds with EBI2 antag | EBI2 beta-arrestin luminescence, 7a,25-OHC antagonism | inhibition, % at 5 µM | AID 651997 | hit rate 29% among 2,400;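 active = inhibition of at least 50%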
EBI2 agonist: EBI2 agonism counter-screen; 2,400 tested, under 10 active; shares compounds with EBI2 antag; activation, % at 5 µM; EBI2-expressing cells, agonist mode, luminescence, 60 min; 0% vehicle, 100% 7α,25-dihydroxycholesterol control;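 active = activation of at least 50%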
bGal counter: counter-screen for EBI2 antagonists: E. coli beta-galactosidase inhibition | purified beta-galactosidase, luminescent Galacton Star, 15 min | hit rate 1% among 2,400 | AID 652176 | inhibition, % at 5 µM | shares compounds with EBI2 antag;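 active = replicate-average signal at least 3 plate SD below neutral wells, shown as high inhibition, flagging enzyme-inhibiting false positives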;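 note: 0% = DMSO wells with enzyme and 100% = wells lacking enzyme; higher means stronger loss of beta-gal luminescence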
* = called active by the depositor; . = not tested or not shown.

SMILES	EBI2 antag	NR3A LBD binder	MPTP inh	SENP1 FRET inh	EBI2 conf	EBI2 agonist	bGal counter
Clc1ccc(-c2cnc3ccccc3n2)cc1	9	5	0	1	.	.	.
O=C(c1ccc(F)cc1)N1CCN(c2ccc([N+](=O)[O-])cc2-n2cccc2)CC1	55*	3	2	-2	26	0	5
Nc1[nH]c(C(=O)c2ccccc2)c(-c2ccccc2C(F)(F)F)c1C(=O)c1cccs1	45*	.	0	5	20	-1	-7
CCOC(=O)C1=C(C)Nc2sc(C(=O)c3ccc(F)cc3)c(N)c2C1c1ccc(C(=O)OC)cc1 (centres undefined)	37*	13*	6	-25	23	-2	-5
Cc1ccc2nc(-c3ccc(NC(=S)NCC(C)(C)CN(C)C)cc3)sc2c1	9	-1	0	-64	.	.	.
Cc1ccc(C(=O)N(C)Cc2ccc(N3CCOCC3)cc2)cc1S(=O)(=O)NCc1ccccc1	2	0	0	-1	.	.	.
CC(=O)Nc1cc(-c2ccc(CO)cc2)cn2c(-c3ccc(F)c(Cl)c3)cnc12	33	.	0	-12	.	.	.
Cc1ccc(N2C(S)=C(C#N)C(=O)NC23CCCCC3)cc1	-2	0	0	0	.	.	.
Oc1ccc(CCC2CCCCN2Cc2nc(C3CC3)no2)cc1 (centres undefined)	-6	-1	1	0	.	.	.
CCOc1ccccc1N1CCN(C(=O)c2cc3cc(OC)ccc3[nH]2)CC1	52*	-2	1	-1	30	-1	-14
NC(=O)CCC(NC(=S)Nc1ccccc1)C(=O)O (centres undefined)	6	-2	0	2	.	.	.
COc1ccccc1NC(=S)NCCC(c1ccccc1)c1ccccc1	-3	1	30	1	.	.	.
CCc1nc2ccc(C(=O)NCCOc3ccc(OC)cc3)cn2c1N(C)Cc1cccs1	57*	.	1	-5	40	0	-13
COc1ccc(OCC(=O)N2CCN(c3cccc(Cl)c3)CC2)cc1	86*	3	1	3	71*	-1	-14
Nc1c(Cl)ncnc1N/N=C/c1ccc2ccccc2n1	62*	0	3	13	84*	-2	11
Cc1cccc(N2CCN(C(=O)c3ccncc3)CC2C)c1 (centres undefined)	5	0	1	2	.	.	.
COc1ccc([C@H]2CC(=O)C=C(c3ccc(Cl)c(Cl)c3)C2)cc1	80*	-1	0	1	57*	0	8
CS(=O)(=O)N(CC(=O)NCCSc1ccc(Cl)cc1)c1ccc2c(c1)OCO2	87*	1	-2	3	63*	0	3
CNC(=O)c1sc(-c2ccccc2)nc1C	-2	2	-2	2	.	.	.
COc1cc(-c2nc(-c3ccccc3)c(-c3cccs3)[nH]2)cc(OC)c1OC	45*	-4	2	-2	16	2	4
Cc1cc(Nc2ccccc2)n(-c2ccccc2)n1	-10	-4	-2	1	.	.	.
O=C(c1ccc(-c2ccccc2)cc1)N1CCN(c2ccc3c(c2)C2CC3CCN2C(=O)OCc2ccccc2)CC1 (centres undefined)	54*	.	2	-1	40	1	7
c1ccc(OCCN2CCN(C(c3ccccc3)c3ccccc3)CC2)cc1	45*	2	2	0	5	0	-10
c1ccc(CCSc2ncnc3nc[nH]c23)cc1	0	0	10	1	.	.	.
COc1ccc(/C=C/C(=O)c2cc3c(cc2N)OCO3)cc1	63*	3	1	-5	48	0	10
Cc1ccc(S(=O)(=O)N(C)CC(=O)OCC(=O)NCCc2ccc(S(N)(=O)=O)cc2)cc1	1	0	-1	0	.	.	.
CCOC(=O)c1cc(-c2ccccc2)sc1N	46*	-30	-4	-22	59*	3	-1
COC(=O)c1ccc(OCC(O)CN2CCN(C(=O)c3ccco3)CC2)cc1 (centres undefined)	-3	-1	2	1	.	.	.
